High-throughput results deposited in PubChem BioAssay by SRMLSC.
bCat KO growth: primary screen for growth suppressors in beta-catenin knockout HCT116 cells (colon tumor, human); HCT116 beta-catenin knockout viability, CellTiter-Glo, 60 h; stronger effect = lower value; viability, % at 10 µM; hit rate 1.5% among 140,000;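 active = viability at or under a set limit, the compound median less 4 SD, cut at about 6% in these data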
H69AR growth 86K: proliferation blockers of H69AR lung cancer cells, primary screen, cell-based, human, 86K library; hit rate 6% among 85,000; H69AR lung tumor viability, ATP luminescence, 72 h; stronger effect = lower value; viability, % at 10 µM; AID 598, 2007;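 active = viability at or below 40%; inactive = viability above 40%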;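 note: multidrug resistant small cell line overexpressing MRP-1 efflux transporter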
HCT116 PTEN-null: growth suppression of PTEN-null HCT116, primary screen, cell-based, CellTiter-Glo. hit rate 1.2% among 140,000. viability, % at 10 µM. AID 827, 2007. HCT116 PTEN-null viability, 60 h; stronger effect = lower value;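 active = viability at or below a set limit, 4 SD under the median of all tested compounds, cut at about 3.7% in these data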;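 note: PTEN knockout HCT116 line with beta catenin targeted HCT116 as companion control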
Fibroblast inh: antiproliferative effect on LL 47 fibroblasts – human, LL 47 cells, CellTiter-Glo luminescence, primary screen | LL 47 human lung fibroblast viability, ATP luminescence; stronger effect = lower value | viability, % at 10 µM | hit rate 1.1% among 85,000;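 active = viability at or below 50% in the single dose screen; inactive = viability above 50%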;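 note: compound exposure lasted 72 h before the ATP readout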
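material = human LL 47 lung fibroblast cells | dosing = compounds added from tenfold dosing solution, 0.1% DMSO final | timing = overnight cell rest, 72 h compound treatment at 37 °C | measured by = CellTiter-Glo luminescence measuring cellular ATP | evaluation = % viability versus median cells-only luminescence | control set = cell-only wells, no compound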
HUVEC prolif 384: inhibitors of HUVEC proliferation, primary screen, cell-based, 384-well; CellTiter-Glo luminescence, 72 h; stronger effect = lower value; hit rate 1.1% among 86,000; viability, % at 10 µM (by protocol);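 active = viability at or below 30%; inactive = viability above 30%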
Each line names hits and unclear results; the compound was inactive in the other large screens. The sample as a whole holds a higher share of hits than the screen did.

O=C1C=C(c2ccccc2)C(=O)N1Nc1ccccc1	H69AR growth 86K 1.3
COC(=O)[C@@]1(Cc2ccc(OC)cc2)[C@H]2c3cc(C(=O)N4CCCC4)n(CCSCCO)c3C[C@H]2CN1C(=O)c1ccccc1	none (no result: H69AR growth 86K, Fibroblast inh, HUVEC prolif 384)
COc1ccc(CCN2C(=O)C3C4C=CC(C3C2=O)C2C(=O)N(CCc3ccc(OC)c(OC)c3)C(=O)C42)cc1OC (configuration not stated)	H69AR growth 86K 40
Cc1cccc(C)c1NC(=O)CSc1nc(-c2ccco2)cc(C(F)(F)F)n1	H69AR growth 86K 30
Cc1ccc(S(=O)(=O)/C(=C/Cl)NC(=O)c2ccccc2)cc1	bCat KO growth 6.0 (no result: H69AR growth 86K, Fibroblast inh, HUVEC prolif 384)
O=C(CN1CCN(c2ccccc2O)CC1)Nc1ccc2c(c1)CCC2	none (no result: H69AR growth 86K, Fibroblast inh, HUVEC prolif 384)
COc1ccc(CC(=O)Nc2ccc(-c3nc4cc(C)ccc4o3)c(O)c2)cc1OC	Fibroblast inh 40
Nc1nc(CN2CCN(c3ccccc3)CC2)nc(N2CCCc3ccccc32)n1	none (no result: H69AR growth 86K)
Cc1ccc(C(=O)Nc2ncnc3sc4c(c23)CCCCC4)cc1	H69AR growth 86K 31
COc1ccc2c3c(c(=O)oc2c1OCC(=O)O)CCCC3	none (no result: H69AR growth 86K, Fibroblast inh, HUVEC prolif 384)
Cc1ccc(C)n1-c1ccc(C(=O)NN)cc1	none (no result: H69AR growth 86K, Fibroblast inh, HUVEC prolif 384)
CCOC(=O)c1nnc(-c2ccc(C)cc2)nc1Oc1ccccc1Cl	none (no result: H69AR growth 86K, Fibroblast inh, HUVEC prolif 384)
O=C(Nc1nc(-c2cccs2)cs1)c1ccc(S(=O)(=O)N2CCCCC2)cc1	none
Clc1ccc2oc3c(Cl)ncnc3c2c1	bCat KO growth 3.0 (no result: H69AR growth 86K, Fibroblast inh, HUVEC prolif 384)
Cc1ccc(-c2nc3ccccc3n3nnnc23)cc1	none
CCOC(=O)NC1(NC2CCCCC2)Oc2ccccc2O1	H69AR growth 86K 21 (no result: Fibroblast inh)
Cc1nn(-c2ccccc2)c(C)c1/C=N/NC(=O)CSc1nnc(SCc2cccc3ccccc23)s1	none (no result: H69AR growth 86K, Fibroblast inh, HUVEC prolif 384)
O=C(NNS(=O)(=O)c1cccc(Cl)c1Cl)c1cccc(S(=O)(=O)N2CCOCC2)c1	none (no result: H69AR growth 86K, Fibroblast inh, HUVEC prolif 384)
CC(C)Cn1nc(NC(=O)C(C)(C)C)c2cc3ccccc3nc21	none
O=C(NC1CCCCC1)C(c1cccnc1)N(C(=O)CCl)c1ccc(F)cc1 (configuration not stated)	bCat KO growth 4.2, HCT116 PTEN-null 3.0 (no result: H69AR growth 86K, Fibroblast inh, HUVEC prolif 384)
N#CC1=C(N)Oc2cc(Nc3ccccc3)ccc2C1c1ccncc1 (configuration not stated)	H69AR growth 86K 14, HUVEC prolif 384 3.1
COc1ccc(/C=C2\CCc3ccccc3C2=O)cc1OC	none (no result: H69AR growth 86K, Fibroblast inh, HUVEC prolif 384)
CCOC(=O)c1[nH]c(C)c(C(=O)Nc2cc(Cl)ccc2C)c1C	H69AR growth 86K 24
CN(C)c1ccc(NC(=O)CN2CCN(S(=O)(=O)c3cc(Cl)ccc3Cl)CC2)cc1	none (no result: H69AR growth 86K, Fibroblast inh, HUVEC prolif 384)
Nc1c(C(O)(C(F)(F)F)C(F)(F)F)cc(C(O)(C(F)(F)F)C(F)(F)F)c2ccccc12	H69AR growth 86K 25
COc1cc(/C=c2\sc3n(c2=O)CCCN=3)ccc1O	none
O=C1/C(=C\c2ccc3ccccc3c2)CCCc2ccccc21	H69AR growth 86K 17
COC(=O)c1sc(NC(=O)CCCn2nc([N+](=O)[O-])cc2C)c(C(=O)OC)c1C	none (no result: H69AR growth 86K, Fibroblast inh, HUVEC prolif 384)
COC(=O)c1[nH]c2ccccc2c1NC(=O)CN1CCN(C(=O)c2ccco2)CC1	H69AR growth 86K 18
CCOC(=O)N1CCC(Nc2c(-c3ccc(C)c(C)c3)c(=O)c2=O)CC1	H69AR growth 86K 33
CC(Cc1cccs1)NC(=O)Nc1ccc(Cl)c(Cl)c1 (configuration not stated)	H69AR growth 86K 26
CC(C)CN=c1cc(-c2ccccc2)oc2ccc(Cl)cc12	none
CC(NS(=O)(=O)c1ccc(Br)cc1)C(c1cccs1)N1CCOCC1 (configuration not stated)	none (no result: H69AR growth 86K, Fibroblast inh, HUVEC prolif 384)
CCOc1cccc(-c2nnc3sc(-c4ccco4)nn23)c1	none
CC(C)C(=O)NC(c1ccc([N+](=O)[O-])cc1)c1c(O)ccc2ccccc12 (configuration not stated)	bCat KO growth 2.0, HCT116 PTEN-null 1.8 (no result: H69AR growth 86K, Fibroblast inh, HUVEC prolif 384)
CS(=O)(=O)N1CCN(c2ccc(NC(=O)C(c3ccccc3)c3ccccc3)cc2)CC1	none
COc1ccc(NC(=O)CN2CCN(CC(=O)Nc3ccc4c(c3)OCO4)CC2)cc1	none
Cc1cc(Oc2nc3c(C)cccn3c(=O)c2/C=C(\C#N)S(=O)(=O)c2ccccc2)ccc1Cl	bCat KO growth 1.6, HCT116 PTEN-null 2.3 (no result: H69AR growth 86K, Fibroblast inh, HUVEC prolif 384)
S=C(NCc1ccco1)N/N=C/c1ccccc1Cl	none (no result: H69AR growth 86K, Fibroblast inh, HUVEC prolif 384)
CCC(C)N1CC(O)=C(c2nc3ccccc3[nH]2)C1=N (configuration not stated)	none
COc1cc2c3nnc(-c4ccc(F)cc4)c-3cn(Cc3ccccc3)c2cc1OC	bCat KO growth 1.1, H69AR growth 86K 1.5, HCT116 PTEN-null 1.6, Fibroblast inh 2.7, HUVEC prolif 384 1.8
O=C(C1c2ccccc2Oc2ccccc21)N1CCN(c2ccc(Cl)cc2)CC1	H69AR growth 86K 39
COC(=O)c1ccc(NCCC(=O)O)cc1	none (no result: H69AR growth 86K, Fibroblast inh, HUVEC prolif 384)
Cn1c(=O)c2c(SCc3cccc(C(F)(F)F)c3)nc(-c3ccco3)nc2n(C)c1=O	Fibroblast inh 48, HUVEC prolif 384 20
CNc1ccc(Br)cc(C(=O)/C=C/c2cccc(OC)c2OC)c1=O	H69AR growth 86K 5.3
CCCOc1ccc(-c2nc(C#N)c(NCCCn3ccnc3)o2)cc1	HUVEC prolif 384 28
COc1ccc(-c2nn(C)c(=O)c3ccccc23)cc1NC(=O)Cn1nc(C)c2ccccc2c1=O	H69AR growth 86K 3.3
CN1CCN(C(c2cccc(C(F)(F)F)c2)c2nnnn2Cc2ccccc2)CC1 (configuration not stated)	none
CNc1ccc(C2(O)C(=O)c3ccccc3C2=O)cc1	none (no result: H69AR growth 86K, Fibroblast inh, HUVEC prolif 384)
O=c1c(Cl)c(NCCCO)cnn1-c1nc2ccccc2[nH]1	bCat KO growth 1.3, H69AR growth 86K 0.6, HCT116 PTEN-null 2.0, Fibroblast inh 26
Cc1ccc(N=Nc2c(N)[nH]n3c(=O)cc(C)nc23)cc1	none (no result: H69AR growth 86K, Fibroblast inh, HUVEC prolif 384)
CCCC(=O)Nc1cc(S(=O)(=O)N(CC)CC)ccc1Cl	none (no result: H69AR growth 86K, Fibroblast inh, HUVEC prolif 384)
Cc1ccccc1/C=C1\CCCc2ccccc2C1=O	none
O=C(Nc1ccc([N+](=O)[O-])cc1)Nc1nc(-c2ccc(Cl)s2)cs1	bCat KO growth 1.5, HCT116 PTEN-null 1.2 (no result: H69AR growth 86K, Fibroblast inh, HUVEC prolif 384)
CCN(CC)S(=O)(=O)c1cccc(NC(=O)CN2C(=O)c3ccc([N+](=O)[O-])cc3C2=O)c1	none (no result: H69AR growth 86K, Fibroblast inh, HUVEC prolif 384)
COc1cccc(C(=O)NCC2CCN(c3ccc(S(=O)(=O)N4CCOCC4)cc3)CC2)c1	H69AR growth 86K 30
